According to PMC11770135 (Journal of Pesticide Science, 2024):

Legend:
[1] = system: respiratory complexes I, III, and IV (NADH oxidase activity); assay: NADH oxidase activity; type: biochemical, housefly (Musca domestica); settings: housefly mitochondria; compound added during NADH oxidation at final 40 nM
Outline: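 Housefly crude mitochondria were prepared by homogenizing in 250 mM sucrose, 5.0 mM EDTA, 10 mM Tris-HCl (pH 7.5), then differential centrifugation, and permeabilized by freeze-thawing. Protein was 30 µg/mL in 150 mM KCl, 2.5 mM MgCl₂, 30 mM KPi (pH 7.4) at 30°C. The reaction was started with 150 µM NADH, and NADH oxidation was followed at 340 nm.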

[2] = system: cytochrome b hemes of complex III; assay: Reduction of cytochrome b hemes in housefly mitochondria; type: biochemical, housefly (Musca domestica); settings: myxothiazol 8 µM with FloMet 5 µM or antimycin A 2 µM
Outline: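 Housefly mitochondria at 0.8 mg/mL were held in 150 mM KCl, 2.5 mM MgCl₂, 1 µM rotenone, 0.2 µM SF6847, 2.0 mM KCN and 30 mM KPi (pH 7.4) at 30°C, and equilibrated with inhibitor(s) for 4 min. Reduction was started with succinate and recorded in dual-wavelength mode. Full reduction was set with excess sodium dithionite.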

[3] = target: T1, Qi site of complex III (Lucilia sericata, UniProt A7DT80); assay: MS-based competition binding, Qi site; design: species or system green bottle fly (Lucilia sericata); settings: reporter ligand FloMet 15 nM; two independent experiments
T1 sequence (A7DT80 1-378): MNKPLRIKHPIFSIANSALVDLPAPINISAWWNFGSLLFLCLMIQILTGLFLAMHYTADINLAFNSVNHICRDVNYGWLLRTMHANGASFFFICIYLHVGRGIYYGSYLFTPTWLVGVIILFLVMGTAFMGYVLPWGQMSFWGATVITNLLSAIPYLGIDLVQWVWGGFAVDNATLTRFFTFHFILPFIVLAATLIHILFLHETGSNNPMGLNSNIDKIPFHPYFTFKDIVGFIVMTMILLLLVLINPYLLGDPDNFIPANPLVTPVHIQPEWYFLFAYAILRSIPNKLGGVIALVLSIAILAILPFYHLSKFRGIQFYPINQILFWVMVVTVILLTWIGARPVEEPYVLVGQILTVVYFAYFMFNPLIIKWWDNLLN
Outline: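 20–40 µg particles were incubated with reporter and competitor for 1 hr at room temperature in 50 mM Tris-HCl, 120 mM NaCl, 0.1 mM EDTA (pH 7.4) with bacitracin and undecyl maltoside. Bound ligand was filtered, acetonitrile-extracted and quantified by LC-ESI-MS/MS. Ki came from a one-site LogKi fit.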

| inhibition of NADH oxidase activity [1] | Structure (SMILES) | effect on reduction of cytochrome b hemes, in combination with myxothiazol [2] | displacement of FloMet bound to the Qi site [3] |
| --- | --- | --- | --- |
| almost no inhibition | CCc1nc2cc(C)c(Oc3ccc(OC(F)(F)F)cc3)cc2c(OC(=O)OC)c1C [FLO, 2-ethyl-3,7-dimethyl-6-[4-(trifluoromethoxy)phenoxy]quinolin-4-yl methyl carbonate] | – | – |
| – | CCCCCC[C@H]1C(=O)O[C@H](C)[C@H](NC(=O)c2cccc(NC=O)c2O)C(=O)O[C@@H](C)[C@@H]1OC(=O)CC(C)C [antimycin A] | suppression of the reduction of b hemes | displaced FloMet at low nano molar range |
